The values that follow come from paper PMC9007039 (Journal of medicinal chemistry, 2021).

The experiment concerns the target GPC3 (Homo sapiens, UniProt P51654). The experiment is classed as cell-based. To be noted: Hep3B cells, 5 µM peptide, confocal microscopy. Summed up: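 Hep3B cells were seeded at ~70% confluence in EMEM with 10% FBS and no antibiotics. They were transfected with 5 nmol of each of three GPC3 siRNAs or a negative-control siRNA using a lipofection reagent. Knockdown was confirmed by anti-GPC3 Western blot with GAPDH as loading control. Cells were methanol-fixed and stained with 5 µM IRDye800-labelled peptide for 5 min at RT, plus anti-GPC3 and AF488 secondary. Intensities were quantified from confocal images.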

Chain of GPC3 (P51654 25-580): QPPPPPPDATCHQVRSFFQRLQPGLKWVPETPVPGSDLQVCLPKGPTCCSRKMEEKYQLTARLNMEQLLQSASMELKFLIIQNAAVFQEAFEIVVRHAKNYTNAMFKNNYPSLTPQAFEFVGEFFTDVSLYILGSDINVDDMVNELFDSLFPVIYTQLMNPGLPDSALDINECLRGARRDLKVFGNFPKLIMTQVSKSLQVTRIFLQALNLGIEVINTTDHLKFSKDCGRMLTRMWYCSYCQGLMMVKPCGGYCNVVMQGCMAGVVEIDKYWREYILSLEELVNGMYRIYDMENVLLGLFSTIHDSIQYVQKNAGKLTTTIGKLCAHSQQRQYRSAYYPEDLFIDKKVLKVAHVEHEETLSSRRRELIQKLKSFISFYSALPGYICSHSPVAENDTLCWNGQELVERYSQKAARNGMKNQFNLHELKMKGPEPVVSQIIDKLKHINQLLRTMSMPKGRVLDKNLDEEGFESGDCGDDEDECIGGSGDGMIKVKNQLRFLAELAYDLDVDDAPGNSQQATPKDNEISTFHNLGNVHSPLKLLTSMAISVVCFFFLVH

In the case of FEAEHNLALQTL [FEA*-IRDye800], the “difference in fluorescence intensity siCL versus siGPC3 cells, all 3 siRNAs” value is given as “non-significant difference”.
